These results are taken from ChEMBL document CHEMBL1154102, “Nucleoside-amino acid conjugates: An alternative route to the design of ribonuclease A inhibitors” (Bioorg Med Chem, 2009).

The target of test [1] is T1, Ribonuclease pancreatic (Bos taurus) (UniProt P61823).
T1 sequence (whole entry): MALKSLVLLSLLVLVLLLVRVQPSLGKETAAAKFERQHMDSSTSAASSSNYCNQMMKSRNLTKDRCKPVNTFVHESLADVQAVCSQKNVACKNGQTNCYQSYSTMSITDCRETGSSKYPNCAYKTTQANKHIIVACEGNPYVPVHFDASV
The test can be described thus: Inhibition of bovine pancreatic RNase A assessed as tRNA degradation at 0.92 mM after 6 hrs using ethidium bromide staining by agarose gel-based assay. The procedure, abridged:
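RNase A (0.66 µM stock) preincubated with varying volumes of compound (0.92 mM stock) 6 h at 37 °C. Aliquots mixed with tRNA (5.0 mg/ml) and glycerol/bromophenol blue sample buffer, 30 min further incubation, then run on 1.1% agarose in TAE pH 8.0. Undegraded tRNA seen by ethidium bromide staining under UV.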

Test [2] deals with T1, Ribonuclease pancreatic (Bos taurus). The test can be described thus: Inhibition of bovine pancreatic RNase A assessed as tRNA degradation at 0.50 mM after 2 hrs by precipitation assay. The procedure, abridged:
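Bond precipitation method. RNase A with conjugate (1 mM stock) preincubated 2 h at 37 °C; aliquot added to tRNA (5 mg/ml) in Tris-HCl pH 7.5 with 5 mM EDTA and 0.5 mg/ml HSA, 30 min at 25 °C. Quenched with ice-cold 1.14 N perchloric acid/6 mM uranyl acetate, 30 min on ice, centrifuged; supernatant diluted, A260 compared to control.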

For test [3] the target is unchanged. Description: Inhibition of bovine pancreatic RNase A at 5 uM by fluorescence assay. In a few lines: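 Fluorimetric titration, 1 cm cuvette, excitation 295 nm: 5 µM ligand in 20 mM phosphate pH 7.0 with 50 mM NaCl, RNase A added stepwise to a final 17.5 µM; change in emission intensity followed.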
For another test, the target named is T2, Ribonuclease pancreatic (Bos taurus, UniProt P61823).
T2 sequence (P61823 whole entry): T1 sequence (whole entry)
The test can be described thus: Inhibition of bovine pancreatic RNase A by spectrophotometric assay.

The target of test [4] is T1, Ribonuclease pancreatic (Bos taurus). Description: Inhibition of bovine pancreatic RNase A assessed as change in pKa of His-105 by NMR spectroscopy. In a few lines:
(§1)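 RNase A H/D exchanged in D2O (50 °C, 20 min, lyophilized, three cycles), redissolved in D2O with 0.17 M NaCl and 0.5 mM DSS; ligand:enzyme molar ratio 5:1; pH* 3–8 set with DCl/NaOD, uncorrected. 1H NMR at 400 MHz, 22.5 °C, 100 scans, 2 s acquisition; His C-2 shifts vs DSS fitted to titration equations for pKa; pK2 used.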

Test [5] has the same target. Description: Inhibition of bovine pancreatic RNase A assessed as change in pKa of His-119 by NMR spectroscopy. In a few lines:
as §1

Test [6] shares this target. The test can be described thus: Inhibition of bovine pancreatic RNase A assessed as change in pKa of His-12 by NMR spectroscopy. In a few lines:
as §1

Calls of active or inactive are those of the source. The rule behind the calls is not given here.

As for `Cc1cn([C@H]2C[C@H](NC(=O)C(N)Cc3c[nH]c4ccccc34)[C@@H](CO)O2)c(=O)[nH]c1=O` (stereo not given in full), the result in test [1], in test [2] and in test [3] was Active.
At Ribonuclease pancreatic, `Cc1cn([C@H]2C[C@H](NC(=O)C(N)Cc3ccc(O)cc3)[C@@H](CO)O2)c(=O)[nH]c1=O` (stereo not given in full) came in with a Ki of 451 µM. For the same compound, the outcome in test [1] and in test [2] was Active.
For `Nc1ccn([C@@H]2O[C@H](CO)[C@@H](O)[C@H]2OP(=O)(O)O)c(=O)n1`, the Ki on Ribonuclease pancreatic turned out to be 7 µM.
Take `Cc1cn([C@H]2C[C@H](NC(=O)C(N)CC(C)C)[C@@H](CO)O2)c(=O)[nH]c1=O` (stereo not given in full): the result in test [4], in test [5] and in test [6] was inactive.
